According to ChEMBL document CHEMBL1153004, “Bis-14-membered ring diketal diamines: synthesis and evaluation of their anti-HIV and anti-tumoral activities” (Eur J Med Chem, 2009):

How the values were obtained:
[1] = test system: Human immunodeficiency virus 1; assay: Antiviral activity against HIV1 3B in human MT4 cells assessed as inhibition of viral replication; format: functional, organism-based; conditions: Human immunodeficiency virus 1, 3B
In short: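 MT-4 cells in RPMI 1640 with 10% FCS at 37 °C, 5% CO2, infected with HIV-1 IIIB at 5 TCID50. After 30 min adsorption, cells were washed and resuspended at 10^5 cells/mL with serial compound dilutions. Inhibition of virus-induced cytopathogenicity was read after 5 days. IC50 came from a median-effect plot; mean of 2 experiments.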

[2] = Cytotoxicity against human MT4 cells by MTT assay; format: cell-based
In short: (§1)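 Uninfected cells were incubated in parallel with a range of compound concentrations. Viability was read by MTT reduction to formazan, OD 540 nm. CC50 was calculated with the same median-effect program used for IC50. Mean of 2 separate experiments.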

[3] = test system: Human immunodeficiency virus 1; assay: Antiviral activity against HIV1 LAI in human CEM-SS cells assessed as inhibition of viral replication; format: functional, organism-based; conditions: Human immunodeficiency virus 1, LAI
In short: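 CEM-SS cells in RPMI 1640 with 10% FCS at 37 °C, 5% CO2, infected with HIV-1 LAI at 20 TCID50. After 30 min adsorption, cells were washed and resuspended at 10^5 cells/mL with serial compound dilutions. After 5 days, reverse transcriptase activity of released virus particles was measured. IC50 came from a median-effect plot; mean of 2 experiments.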

[4] = Cytotoxicity against human CEM-SS cells by MTT assay; format: cell-based; in short: as §1
KB [5] = assay: Antiproliferative activity against human KB cells at 10 uM after 3 hrs by MTS assay; format: functional
In short: (§2)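 Medium was DMEM-Glutamax for KB and HepG2 and RPMI 1640 for the other lines, each with 10% FCS, at 37 °C, 5% CO2. Cells were seeded at 500–800 per well and left to adhere for 24 h. Compounds in DMSO were added at 10^-5 M final, with 3 h exposure. Readout was MTS absorbance versus control wells after blank subtraction; triplicate.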

SF-268 = assay: Antiproliferative activity against human SF268 cells at 10 uM after 3 hrs by MTS assay; format: functional; conditions: SF-268, 3 h; in short: as §2
HL-60 [6] = assay: Antiproliferative activity against human HL60 cells at 10 uM after 3 hrs by MTS assay; format: functional; conditions: HL-60, 3 h; in short: as §2
MCF7 [7] = assay: Antiproliferative activity against human MCF7 cells at 10 uM after 3 hrs by MTS assay; format: functional; conditions: MCF7, 3 h; in short: as §2
MCF7 [8] = assay: Antiproliferative activity against human multidrug-resistant MCF7 cells at 10 uM after 3 hrs by MTS assay; format: functional; conditions: MCF7, 3 h; in short: as §2
HCT-116 [9] = assay: Antiproliferative activity against human HCT116 cells at 10 uM after 3 hrs by MTS assay; format: functional; conditions: HCT-116, 3 h; in short: as §2
A549 = assay: Antiproliferative activity against human A549 cells at 10 uM after 3 hrs by MTS assay; format: functional; conditions: A549, 3 h; in short: as §2
PC-3 [10] = assay: Antiproliferative activity against human PC3 cells at 10 uM after 3 hrs by MTS assay; format: functional; conditions: PC-3, 3 h; in short: as §2
SK-OV-3 = assay: Antiproliferative activity against human SKOV3 cells at 10 uM after 3 hrs by MTS assay; format: functional; conditions: SK-OV-3, 3 h; in short: as §2
HepG2 = assay: Antiproliferative activity against human HepG2 cells at 10 uM after 3 hrs by MTS assay; format: functional; conditions: HepG2, 3 h; in short: as §2
KB [11] = assay: Cytotoxicity against human KB cells after 3 hrs by MTS assay; format: functional, cell-based; in short: as §2
HL-60 [12] = assay: Cytotoxicity against human HL60 cells after 3 hrs by MTS assay; format: functional, cell-based; conditions: HL-60, 3 h; in short: as §2
MCF7 [13] = assay: Cytotoxicity against human MCF7 cells after 3 hrs by MTS assay; format: functional, cell-based; conditions: MCF7, 3 h; in short: as §2
HCT-116 [14] = assay: Cytotoxicity against human HCT116 cells after 3 hrs by MTS assay; format: functional, cell-based; conditions: HCT-116, 3 h; in short: as §2
PC-3 [15] = assay: Cytotoxicity against human PC3 cells after 3 hrs by MTS assay; format: functional, cell-based; conditions: PC-3, 3 h; in short: as §2

Structure (SMILES): CO[C@H]1CCN(Cc2ccc(CN3CCO[C@H](OC)CC(=O)NCCO[C@@H](OC)CC3)cc2)CCO[C@H](OC)CC(=O)NCCO1 (relative stereo)
- IC50 [1]: > 100 µM
- CC50 [2]: > 100 µM
- IC50 [3]: > 100 µM
- CC50 [4]: > 100 µM
- inhibition at 10 µM (KB [5]): 0%
- inhibition at 10 µM (SF-268): 0%
- inhibition at 10 µM (HL-60 [6]): 10%
- inhibition at 10 µM (MCF7 [7]): 13%
- inhibition at 10 µM (MCF7 [8]): 2%
- inhibition at 10 µM (HCT-116 [9]): 7%
- inhibition at 10 µM (A549): 0%
- inhibition at 10 µM (PC-3 [10]): 0%
- inhibition at 10 µM (SK-OV-3): 0%
- inhibition at 10 µM (HepG2): 4%

Structure (SMILES): CO[C@H]1CC(=O)N[C@H](c2ccccc2)CO[C@H](OC)CCN(Cc2ccc(CN3CC[C@@H](OC)OC[C@@H](c4ccccc4)NC(=O)C[C@H](OC)OC[C@H]3c3ccccc3)cc2)[C@H](c2ccccc2)CO1
- IC50 [1]: > 7.8 µM
- CC50 [2]: 7.8 µM
- IC50 [3]: 8.65 µM
- CC50 [4]: > 10 µM
- inhibition at 10 µM (KB [5]): 47%
- inhibition at 10 µM (SF-268): 27%
- inhibition at 10 µM (HL-60 [6]): 54%
- inhibition at 10 µM (MCF7 [7]): 45%
- inhibition at 10 µM (MCF7 [8]): 14%
- inhibition at 10 µM (HCT-116 [9]): 47%
- inhibition at 10 µM (A549): 33%
- inhibition at 10 µM (PC-3 [10]): 51%
- inhibition at 10 µM (SK-OV-3): 38%
- inhibition at 10 µM (HepG2): 27%
- IC50 (KB [11]): 10 µM
- IC50 (HL-60 [12]): 10 µM
- IC50 (MCF7 [13]): 10 µM
- IC50 (HCT-116 [14]): 10 µM
- IC50 (PC-3 [15]): 10 µM

Structure (SMILES): c1cc(CN2CCCNCCNCCCNCC2)ccc1CN1CCCNCCNCCCNCC1 [PLERIXAFOR]
- IC50 [1]: 0.41 µM
- CC50 [2]: 6.5 µM
- IC50 [3]: 0.32 µM
- CC50 [4]: > 5 µM

Structure (SMILES): CO[C@@H]1CCN(Cc2ccc(CN3CC[C@@H](OC)OC[C@@H](c4ccccc4)NC(=O)C[C@@H](OC)OC[C@H]3c3ccccc3)cc2)[C@H](c2ccccc2)CO[C@H](OC)CC(=O)N[C@H](c2ccccc2)CO1
- IC50 [1]: > 10 µM
- CC50 [2]: > 10 µM
- IC50 [3]: > 10 µM
- CC50 [4]: > 10 µM
- inhibition at 10 µM (KB [5]): 12%
- inhibition at 10 µM (SF-268): 14%
- inhibition at 10 µM (HL-60 [6]): 31%
- inhibition at 10 µM (MCF7 [7]): 25%
- inhibition at 10 µM (MCF7 [8]): 8%
- inhibition at 10 µM (HCT-116 [9]): 21%
- inhibition at 10 µM (A549): 17%
- inhibition at 10 µM (PC-3 [10]): 15%
- inhibition at 10 µM (SK-OV-3): 18%
- inhibition at 10 µM (HepG2): 0%
